This note sets out measurements from ChEMBL document CHEMBL3272030, “Synthesis and biological properties of some spin-labeled 9-aminoacridines” (J Med Chem, 1976).

Calls of active or inactive are those of the source. The rule behind the calls is not given here.

For test [1], the target named is T1, Bacterial DNA-directed RNA polymerase (Bacteria) (UniProt P0A8V2+P0A7Z4+P0A8T7+P0A800). Put plainly: Inhibition of Escherichia coli DNA-primed RNA polymerase activity using [8-14C]ATP at 50 ug/ml by scintillation counting. The test is classed as protein-complex assay. Further details: scale not given: the % may be the effect or the level left. The gist of the method:
(§1)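 Commercial E. coli RNA polymerase was used, with calf thymus DNA template (3.65 µg) in 0.125 ml containing Tris-HCl pH 8.0, MgCl2, β-mercaptoethanol, CTP/UTP/GTP (0.019 µmol each) and [8-14C]ATP (0.019 µmol). Compound in DMSO was added before the enzyme; controls received DMSO. Mixtures were incubated 10 min at 37°. Acid-insoluble label was collected by filter-disk assay and counted by liquid scintillation.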

The target of test [2] is T1, Bacterial DNA-directed RNA polymerase (Bacteria). Put plainly: Inhibition of Escherichia coli DNA-primed RNA polymerase activity using [8-14C]ATP at 200 ug/ml by scintillation counting. Format: protein-complex assay. Details: scale not given: the % may be the effect or the level left. The gist of the method: as §1
Test [3] shares this target. Put plainly: Inhibition of Escherichia coli DNA-primed RNA polymerase activity using [8-14C]ATP at 100 ug/ml by scintillation counting. Format: protein-complex assay. Further details: scale not given: the % may be the effect or the level left. The gist of the method: as §1
Test [4] has the same target. Put plainly: Inhibition of Escherichia coli DNA-primed RNA polymerase activity using [8-14C]ATP at 25 ug/ml by scintillation counting. Further details: scale not given: the % may be the effect or the level left. Format: protein-complex assay. The method in brief: as §1
Test [5] has the same target. Put plainly: Inhibition of Escherichia coli DNA-primed RNA polymerase activity using [8-14C]ATP at 400 ug/ml by scintillation counting. The test is classed as protein-complex assay. Details: scale not given: the % may be the effect or the level left. The method in brief: as §1
Test [6] relates to L1210. Put plainly: Cytotoxicity against mouse L1210 cells assessed as growth inhibition at 100 ug/ml after 48 hrs. The test is classed as functional. The method in brief:
(§2)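 L1210 leukemia cells seeded at 10^5 cells/ml and grown in static culture in RPMI 1630 medium with fetal calf serum. Drug tested at 0.01–100 µg/ml, with 24 h and 48 h exposures. Read-out is percent inhibition of growth. Assays were run in triplicate, and values are the mean of two separate experiments.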

The test system of test [7] is L1210. Put plainly: Cytotoxicity against mouse L1210 cells assessed as growth inhibition at 0.01 ug/ml after 48 hrs. Format: functional. The method in brief:
as §2

Test [8] relates to Calf thymus DNA. Put plainly: Binding affinity to calf thymus DNA assessed as decrease in DNA sedimentation coefficient at 5.2 x 10^-6 M relative to untreated control. The test is classed as nucleic-acid assay. To be noted: Bos taurus. The method in brief:
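Calf thymus DNA was mixed with compound at 5.2 × 10^-6 M and incubated 30 min at about 22°. Sedimentation was run in an analytical ultracentrifuge at 20°, with UV scanning at 260 nm. Each run included a drug-free DNA control. Sedimentation coefficients were not corrected for density or viscosity.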

The subject of test [9] is L1210. Put plainly: Cytotoxicity against mouse L1210 cells assessed as growth inhibition at 100 ug/ml after 24 hrs. Format: functional. The gist of the method:
as §2

The target in test [10] is T1, Bacterial DNA-directed RNA polymerase (Bacteria). Put plainly: Stimulation of Escherichia coli DNA-primed RNA polymerase activity using [8-14C]ATP at 200 ug/ml by scintillation counting. Format: protein-complex assay. The method in brief:
as §1

For test [11] the target is unchanged. Put plainly: Stimulation of Escherichia coli DNA-primed RNA polymerase activity using [8-14C]ATP at 25 ug/ml by scintillation counting. Format: protein-complex assay. The method in brief: as §1
Test [12] has the same target. Put plainly: Stimulation of Escherichia coli DNA-primed RNA polymerase activity using [8-14C]ATP at 50 ug/ml by scintillation counting. The test is classed as protein-complex assay. The gist of the method:
as §1

Test [13] deals with L1210. Put plainly: Cytotoxicity against mouse L1210 cells assessed as growth inhibition at 1 ug/ml after 48 hrs. The test is classed as functional. The method in brief: as §2
For test [14], the system named is L1210. Put plainly: Cytotoxicity against mouse L1210 cells assessed as growth inhibition at 0.1 ug/ml after 24 hrs. The test is classed as functional. The gist of the method:
as §2

The subject of test [15] is L1210. Put plainly: Cytotoxicity against mouse L1210 cells assessed as growth inhibition at 10 ug/ml after 24 hrs. Format: functional. The method in brief: as §2
In test [16] the target is T1, Bacterial DNA-directed RNA polymerase (Bacteria). Put plainly: Stimulation of Escherichia coli DNA-primed RNA polymerase activity using [8-14C]ATP at 100 ug/ml by scintillation counting. The test is classed as protein-complex assay. The method in brief:
as §1

The target is the same in test [17]. Put plainly: Stimulation of Escherichia coli DNA-primed RNA polymerase activity using [8-14C]ATP by scintillation counting. The test is classed as protein-complex assay. The method in brief: as §1
Test [18] concerns L1210. Put plainly: Cytotoxicity against mouse L1210 cells assessed as growth inhibition at 10 ug/ml after 48 hrs. The test is classed as functional. The method in brief: as §2
For test [19], the system named is L1210. Put plainly: Cytotoxicity against mouse L1210 cells assessed as growth inhibition at 0.1 ug/ml after 48 hrs. Format: functional. The method in brief:
as §2

Test [20] has as its target T1, Bacterial DNA-directed RNA polymerase (Bacteria). Put plainly: Stimulation of Escherichia coli DNA-primed RNA polymerase activity using [8-14C]ATP at 400 ug/ml by scintillation counting. Format: protein-complex assay. The method in brief:
as §1

The test system of test [21] is L1210. Put plainly: Cytotoxicity against mouse L1210 cells assessed as growth inhibition at 0.01 ug/ml after 24 hrs. Format: functional. The method in brief: as §2
Test [22] concerns L1210. Put plainly: Cytotoxicity against mouse L1210 cells assessed as growth inhibition at 1 ug/ml after 24 hrs. Format: functional. The method in brief:
as §2

Test [23] has as its system Calf thymus DNA. Put plainly: Binding affinity to calf thymus DNA assessed as decrease in DNA sedimentation coefficient at 20 x 10^-6 M relative to untreated control. Format: nucleic-acid assay. As to conditions: Bos taurus.
For test [24], the target named is Bacterial DNA-directed RNA polymerase (Bacteria, UniProt P0A7Z4+P0A800+P0A8T7+P0A8V2). Put plainly: Inhibition of Escherichia coli DNA-primed RNA polymerase activity using [8-14C]ATP by scintillation counting. The test is classed as protein-complex assay. The method in brief: as §1
Test [25] deals with Calf thymus DNA. Put plainly: Binding affinity to calf thymus DNA by ESR spectrum. The test is classed as nucleic-acid assay. To be noted: Bos taurus.

One may read the IC50 as the concentration that inhibits the measured activity by half.

T1 sequence (P0A7Z4 whole entry partner): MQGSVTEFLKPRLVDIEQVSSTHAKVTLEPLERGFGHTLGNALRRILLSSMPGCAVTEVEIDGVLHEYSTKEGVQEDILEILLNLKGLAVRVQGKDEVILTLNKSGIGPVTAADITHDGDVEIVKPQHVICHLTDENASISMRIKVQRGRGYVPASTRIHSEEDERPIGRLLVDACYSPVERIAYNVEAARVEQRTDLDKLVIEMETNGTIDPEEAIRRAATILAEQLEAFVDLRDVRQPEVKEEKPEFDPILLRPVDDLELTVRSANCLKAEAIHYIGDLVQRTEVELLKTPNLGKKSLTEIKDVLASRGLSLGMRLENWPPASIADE
T1 sequence (P0A800 2-91 partner limits assumed): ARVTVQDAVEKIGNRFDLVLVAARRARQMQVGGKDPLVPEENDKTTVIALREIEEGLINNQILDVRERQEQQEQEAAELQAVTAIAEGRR
T1 sequence (P0A8T7 whole entry partner): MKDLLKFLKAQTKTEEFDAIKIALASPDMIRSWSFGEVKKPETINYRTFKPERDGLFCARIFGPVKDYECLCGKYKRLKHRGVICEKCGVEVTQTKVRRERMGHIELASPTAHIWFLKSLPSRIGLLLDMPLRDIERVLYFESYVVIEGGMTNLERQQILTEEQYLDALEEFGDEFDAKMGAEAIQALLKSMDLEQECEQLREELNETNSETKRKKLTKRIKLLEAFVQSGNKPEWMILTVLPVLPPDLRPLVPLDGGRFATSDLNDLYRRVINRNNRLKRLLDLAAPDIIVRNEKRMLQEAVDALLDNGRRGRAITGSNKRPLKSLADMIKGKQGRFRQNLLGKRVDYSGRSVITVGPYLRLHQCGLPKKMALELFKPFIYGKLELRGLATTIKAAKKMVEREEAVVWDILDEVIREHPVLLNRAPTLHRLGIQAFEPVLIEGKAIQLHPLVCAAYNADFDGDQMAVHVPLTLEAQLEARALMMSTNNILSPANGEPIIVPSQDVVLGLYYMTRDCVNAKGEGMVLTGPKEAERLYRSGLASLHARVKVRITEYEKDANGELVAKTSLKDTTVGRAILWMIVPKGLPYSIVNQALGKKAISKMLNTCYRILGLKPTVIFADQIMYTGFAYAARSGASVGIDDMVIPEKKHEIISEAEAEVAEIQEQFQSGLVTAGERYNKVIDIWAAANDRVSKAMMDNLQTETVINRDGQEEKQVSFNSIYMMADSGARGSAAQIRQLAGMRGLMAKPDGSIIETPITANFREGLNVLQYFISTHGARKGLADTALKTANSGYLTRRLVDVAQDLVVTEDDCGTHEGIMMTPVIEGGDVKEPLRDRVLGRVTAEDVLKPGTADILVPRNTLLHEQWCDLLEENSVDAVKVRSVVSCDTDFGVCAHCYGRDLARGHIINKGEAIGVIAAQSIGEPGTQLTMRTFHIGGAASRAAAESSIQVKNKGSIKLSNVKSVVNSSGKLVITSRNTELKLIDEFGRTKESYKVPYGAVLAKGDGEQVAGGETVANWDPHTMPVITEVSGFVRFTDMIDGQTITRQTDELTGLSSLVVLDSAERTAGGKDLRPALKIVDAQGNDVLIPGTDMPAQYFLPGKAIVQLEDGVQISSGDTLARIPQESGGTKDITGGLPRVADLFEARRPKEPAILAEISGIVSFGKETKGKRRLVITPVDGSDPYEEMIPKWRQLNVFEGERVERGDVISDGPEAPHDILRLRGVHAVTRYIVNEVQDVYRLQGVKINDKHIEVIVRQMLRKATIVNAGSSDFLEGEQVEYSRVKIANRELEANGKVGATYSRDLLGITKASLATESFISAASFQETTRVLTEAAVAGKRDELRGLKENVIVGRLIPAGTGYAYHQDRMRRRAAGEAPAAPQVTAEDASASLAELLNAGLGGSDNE
T1 sequence (P0A8V2 whole entry): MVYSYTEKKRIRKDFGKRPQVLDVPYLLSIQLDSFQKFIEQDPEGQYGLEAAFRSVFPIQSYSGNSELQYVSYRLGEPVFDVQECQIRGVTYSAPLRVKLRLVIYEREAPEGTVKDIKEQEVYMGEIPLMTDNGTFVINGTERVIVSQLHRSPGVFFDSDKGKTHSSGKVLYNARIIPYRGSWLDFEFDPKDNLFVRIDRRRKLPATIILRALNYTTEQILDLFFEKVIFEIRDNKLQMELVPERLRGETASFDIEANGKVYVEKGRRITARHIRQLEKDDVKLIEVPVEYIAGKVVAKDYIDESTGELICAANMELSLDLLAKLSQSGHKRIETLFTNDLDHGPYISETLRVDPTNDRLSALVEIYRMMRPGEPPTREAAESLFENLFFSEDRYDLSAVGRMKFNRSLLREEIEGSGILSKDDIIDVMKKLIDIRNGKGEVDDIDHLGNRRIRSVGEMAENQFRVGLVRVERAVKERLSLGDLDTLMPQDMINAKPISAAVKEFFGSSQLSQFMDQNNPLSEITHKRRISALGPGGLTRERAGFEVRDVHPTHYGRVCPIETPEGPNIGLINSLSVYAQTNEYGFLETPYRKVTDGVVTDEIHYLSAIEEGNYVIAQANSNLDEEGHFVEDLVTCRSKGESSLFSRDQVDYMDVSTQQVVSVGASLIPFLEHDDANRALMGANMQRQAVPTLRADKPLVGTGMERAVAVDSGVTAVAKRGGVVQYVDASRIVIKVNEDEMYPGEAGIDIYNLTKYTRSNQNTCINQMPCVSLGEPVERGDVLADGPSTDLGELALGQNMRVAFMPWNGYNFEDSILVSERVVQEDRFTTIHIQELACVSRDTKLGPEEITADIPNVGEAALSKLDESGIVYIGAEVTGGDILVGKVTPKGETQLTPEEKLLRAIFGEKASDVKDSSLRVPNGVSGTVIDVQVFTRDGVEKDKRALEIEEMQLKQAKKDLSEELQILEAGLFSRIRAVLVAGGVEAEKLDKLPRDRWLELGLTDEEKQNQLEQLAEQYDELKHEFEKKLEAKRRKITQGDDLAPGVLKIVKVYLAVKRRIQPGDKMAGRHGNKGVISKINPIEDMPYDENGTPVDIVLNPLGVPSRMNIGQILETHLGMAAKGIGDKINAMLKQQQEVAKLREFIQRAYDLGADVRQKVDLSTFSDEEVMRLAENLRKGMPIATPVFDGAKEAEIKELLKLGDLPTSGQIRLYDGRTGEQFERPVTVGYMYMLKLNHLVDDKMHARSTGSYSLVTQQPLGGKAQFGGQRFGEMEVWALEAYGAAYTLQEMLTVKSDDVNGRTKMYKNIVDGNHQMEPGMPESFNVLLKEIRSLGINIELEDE

Take `Nc1c2ccccc2nc2ccccc12`: the Activity in [1] was determined as 31%; in test [2], 4%; in test [3], 31%; in test [4] it was 40%; in test [5] it was 1.8%.
For `COc1ccc2nc3cc(Cl)ccc3c(NCC3CC(C)(C)N([O])C3(C)C)c2c1` (stereo unspecified), the growth inhibition (GI) in [6] turned out to be 74%; in test [7], 7%; in test [9] it was 40%; in test [13], 19%; in test [14], 0%; in [15], 35%. The growth inhibition (GI) in test [18] turned out to be 76%; in test [19], 5%; in test [21] it was 10%; in test [22] it was 6%. For the same molecule, the Ratio in [8] was 1.04. The Activity in test [10] was 102%; in test [11] it was 112%; in [12] it was 106%; in test [16] it was 106%; in test [17], “Dose-dependent effect”; in test [20] it was 107%.
For the molecule `CC1(C)CC(Nc2c3ccccc3nc3ccccc23)CC(C)(C)N1[O]`, the growth inhibition (GI) is 87% in [6]; 2% in test [7]; 53% in [9]; 56% in [13]; 1% in test [14]; 49% in [15]. For the same molecule, the growth inhibition (GI) was 84% in test [18], 7% in [19], 0% in [21] and 27% in test [22]. The Activity in [1] was determined as 77%; in [2], 21%; in test [3] it was 36%; in [4] it was 96%; in test [5], 9%. Further, the Ratio in test [8] worked out at 1.04.
On to `Nc1ccc2cc3ccc(N)cc3nc2c1`, for which the Ratio in [23] was found to be 1.13.
Consider `COc1cc(NS(C)(=O)=O)ccc1Nc1c2ccccc2nc2ccccc12` [AMSACRINE], for which the inhibition of growth at 100 µg/mL in [6] (L1210, 48 h, read-out: GI) was found to be 92%; in test [9] (L1210, 24 h, read-out: GI) it was 57%. The inhibition of growth at 0.01 µg/mL stood at 8% in test [7] (L1210, 48 h, read-out: GI) and 6% in test [21] (L1210, 24 h, read-out: GI). Besides, the inhibition of growth at 1 µg/mL was determined as 82% in test [13] (L1210, 48 h, read-out: GI) and 42% in test [22] (L1210, 24 h, read-out: GI). Further, the inhibition of growth at 0.1 µg/mL in test [14] (L1210, 24 h, read-out: GI) stood at 29%; in test [19] (L1210, 48 h, read-out: GI) it was 75%. Also, the inhibition of growth at 10 µg/mL in test [15] (L1210, 24 h, read-out: GI) came to 50%; in [18] (L1210, 48 h, read-out: GI), 87%.
Regarding `CC1(C)CC(NCCCNc2c3ccccc3nc3ccccc23)CC(C)(C)N1[O]`, the growth inhibition (GI) is 86% in test [6]; 0% in test [7]; 47% in test [9]; 16% in test [13]; 0% in test [14]; 56% in test [15]. Further, the growth inhibition (GI) was found to be 87% in [18], 0% in test [19], 0% in test [21] and 10% in test [22]. Also, the Activity in test [1] stood at 42%; in [2] it was 20%; in test [3], 31%; in test [4], 71%; in [5], 12%.
The molecule `CCN(CC)CCCC(C)Nc1c2ccc(Cl)cc2nc2ccc(OC)cc12` (stereo unspecified) [QUINACRINE] returned an IC50 in test [24] of 20 µM.
Consider `COc1ccc2nc3cc(Cl)ccc3c(NC3CC(C)(C)N([O])C(C)(C)C3)c2n1`, for which the growth inhibition (GI) is 38% in test [6]; 0% in [7]; 0% in test [9]; 0% in [13]; 0% in test [14]; 0% in [15]. Further, the growth inhibition (GI) in test [18] came out at 15%; in [19], 0%; in [21], 0%; in test [22], 0%. The Ratio in test [8] was found to be 1.05. Further, the Activity is 114% in [10]; 108% in test [11]; 110% in test [12]; 110% in [16]; “Dose-dependent effect” in test [17]; 108% in test [20].
On to `COc1ccc2nc3cc(Cl)ccc3c(NC3CC(C)(C)N([O])C(C)(C)C3)c2c1`, for which, in [25], the outcome was Active. The growth inhibition (GI) worked out at 78% in [6]; 8% in test [7]; 6% in test [9]; 24% in [13]; 12% in test [14]; 11% in test [15]. Also, the growth inhibition (GI) in test [18] is 63%; in test [19], 7%; in test [21], 3%; in [22], 9%. The Ratio in test [8] amounted to 1.02. For the same molecule, the Activity is 125% in test [10]; 108% in test [11]; 120% in test [12]; 129% in [16]; “Dose-dependent effect” in [17]; 116% in [20].
Take `CC1(C)CC(CNc2c3ccccc3nc3ccccc23)C(C)(C)N1[O]` (stereo unspecified): the growth inhibition (GI) amounted to 82% in test [6]; 3% in test [7]; 48% in [9]; 29% in [13]; 3% in [14]; 46% in test [15]. Also, the growth inhibition (GI) in [18] was 79%; in [19], 2%; in test [21], 0%; in [22], 12%. The Activity in test [1] was 70%; in [2] it was 22%; in test [3] it was 45%; in [4], 87%; in test [5], 10%. The Ratio in test [8] stood at 1.08.
